Reference: ChEMBL document CHEMBL1147015, “Design and synthesis of selective, high-affinity inhibitors of human cytochrome P450 2J2” (Bioorg Med Chem Lett, 2006)

Experiments:
[1] = target: T1, Cytochrome P450 2J2 (Homo sapiens, UniProt P51589); assay: Inhibition of human recombinant CYP2J2 expressed in baculovirus-infected Sf9 insect cells
T1 sequence (P51589 whole entry): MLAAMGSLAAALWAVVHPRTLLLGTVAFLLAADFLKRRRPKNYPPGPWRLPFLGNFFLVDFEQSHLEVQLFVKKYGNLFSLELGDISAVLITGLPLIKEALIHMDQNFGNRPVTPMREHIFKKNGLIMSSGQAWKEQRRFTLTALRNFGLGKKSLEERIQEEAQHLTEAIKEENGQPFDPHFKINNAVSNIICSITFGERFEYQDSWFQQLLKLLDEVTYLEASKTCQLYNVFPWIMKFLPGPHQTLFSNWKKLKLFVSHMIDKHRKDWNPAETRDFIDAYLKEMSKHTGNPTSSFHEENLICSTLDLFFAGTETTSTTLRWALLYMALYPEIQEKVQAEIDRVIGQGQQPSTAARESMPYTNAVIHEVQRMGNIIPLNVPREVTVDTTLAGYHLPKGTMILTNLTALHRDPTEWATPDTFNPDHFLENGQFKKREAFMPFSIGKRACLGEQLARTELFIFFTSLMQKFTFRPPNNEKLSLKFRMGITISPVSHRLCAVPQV
Method in brief: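 Ebastine hydroxylation used as the read-out. Ebastine (0.5 μM) plus inhibitor incubated at 37 °C for 2 or 4 min with Sf9 microsomes (1 nM CYP2J2) in 0.1 M phosphate buffer pH 7.4, 0.1 mM EDTA and NADPH-generating system. Stopped with cold CH3CN/CH3COOH (10:1); protein spun out; supernatant analysed by HPLC on C18. IC50 determined.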

[2] = target: T2, Cytochrome P450 2B6 (Homo sapiens, UniProt P20813); assay: Inhibition of human recombinant CYP2B6; type: ADME
T2 sequence (P20813 whole entry): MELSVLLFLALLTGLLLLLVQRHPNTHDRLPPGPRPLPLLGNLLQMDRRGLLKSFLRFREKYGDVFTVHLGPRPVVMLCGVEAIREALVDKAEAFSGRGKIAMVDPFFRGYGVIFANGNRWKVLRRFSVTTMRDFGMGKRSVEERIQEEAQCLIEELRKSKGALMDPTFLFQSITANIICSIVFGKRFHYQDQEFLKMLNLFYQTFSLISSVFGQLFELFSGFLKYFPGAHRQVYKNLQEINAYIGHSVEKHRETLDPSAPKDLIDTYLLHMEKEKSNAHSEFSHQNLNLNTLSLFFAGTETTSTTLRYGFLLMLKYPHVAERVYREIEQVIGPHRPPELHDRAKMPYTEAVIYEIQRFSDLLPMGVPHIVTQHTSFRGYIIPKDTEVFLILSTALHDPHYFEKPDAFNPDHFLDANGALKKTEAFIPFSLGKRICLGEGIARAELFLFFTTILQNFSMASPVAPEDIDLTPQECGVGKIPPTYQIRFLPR

[3] = target: Cytochrome P450 2C9 (Homo sapiens, UniProt P11712); assay: Inhibition of human recombinant CYP2C9; type: ADME
Sequence of Cytochrome P450 2C9 (P11712 whole entry): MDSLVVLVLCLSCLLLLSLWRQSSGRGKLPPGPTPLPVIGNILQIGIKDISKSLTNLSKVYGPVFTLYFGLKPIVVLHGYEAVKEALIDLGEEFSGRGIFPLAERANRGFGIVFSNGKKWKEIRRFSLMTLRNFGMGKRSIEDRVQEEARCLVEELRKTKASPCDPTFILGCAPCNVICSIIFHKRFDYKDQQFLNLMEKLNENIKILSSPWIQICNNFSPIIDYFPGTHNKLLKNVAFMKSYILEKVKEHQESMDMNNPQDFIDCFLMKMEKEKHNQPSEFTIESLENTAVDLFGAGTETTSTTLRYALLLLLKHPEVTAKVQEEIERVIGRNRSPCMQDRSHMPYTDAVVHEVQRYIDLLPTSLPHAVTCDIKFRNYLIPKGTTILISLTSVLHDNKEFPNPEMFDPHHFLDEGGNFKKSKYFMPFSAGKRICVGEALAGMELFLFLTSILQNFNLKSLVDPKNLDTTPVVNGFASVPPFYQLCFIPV

[4] = target: T3, Cytochrome P450 2C8 (Homo sapiens, UniProt P10632); assay: Inhibition of human recombinant CYP2C8; type: ADME
T3 sequence (P10632 whole entry): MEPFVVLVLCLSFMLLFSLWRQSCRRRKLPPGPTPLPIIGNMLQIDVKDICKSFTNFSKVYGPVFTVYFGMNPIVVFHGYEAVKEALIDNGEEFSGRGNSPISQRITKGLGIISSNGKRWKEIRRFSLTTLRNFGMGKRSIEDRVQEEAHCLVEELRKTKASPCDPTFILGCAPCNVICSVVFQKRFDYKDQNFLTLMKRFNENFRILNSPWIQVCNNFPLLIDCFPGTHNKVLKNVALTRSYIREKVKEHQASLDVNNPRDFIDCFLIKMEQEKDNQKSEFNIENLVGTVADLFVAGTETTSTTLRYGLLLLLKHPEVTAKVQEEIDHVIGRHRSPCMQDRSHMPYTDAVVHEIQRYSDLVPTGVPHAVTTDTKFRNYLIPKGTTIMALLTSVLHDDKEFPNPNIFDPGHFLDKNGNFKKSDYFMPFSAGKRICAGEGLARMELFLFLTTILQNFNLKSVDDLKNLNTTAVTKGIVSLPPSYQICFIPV

[5] = target: Cytochrome P450 3A4 (Homo sapiens, UniProt P08684); assay: Inhibition of human recombinant CYP3A4; type: ADME
Sequence of Cytochrome P450 3A4 (P08684 whole entry): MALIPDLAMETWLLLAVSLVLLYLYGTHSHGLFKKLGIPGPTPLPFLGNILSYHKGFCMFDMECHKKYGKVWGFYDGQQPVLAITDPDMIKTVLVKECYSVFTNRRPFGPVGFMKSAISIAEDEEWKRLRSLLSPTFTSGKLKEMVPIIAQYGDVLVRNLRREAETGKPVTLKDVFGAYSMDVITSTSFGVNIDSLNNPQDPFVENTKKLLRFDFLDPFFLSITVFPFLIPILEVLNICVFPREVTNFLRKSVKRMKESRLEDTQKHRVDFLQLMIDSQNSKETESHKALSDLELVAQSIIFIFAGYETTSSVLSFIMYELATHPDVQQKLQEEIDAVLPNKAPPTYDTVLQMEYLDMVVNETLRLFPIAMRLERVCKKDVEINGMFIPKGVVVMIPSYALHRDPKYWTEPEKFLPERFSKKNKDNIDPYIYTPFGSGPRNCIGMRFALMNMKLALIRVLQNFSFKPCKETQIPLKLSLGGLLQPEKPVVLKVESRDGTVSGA

| IC50 [1] | SMILES | also measured |
| --- | --- | --- |
| 6700 nM | O=C(CCCN1CCC(C(O)(c2ccccc2)c2ccccc2)CC1)c1ccc2c(c1)OCO2 | – |
| 7600 nM | COc1ccc(C(=O)CCCN2CCC(C(O)(c3ccccc3)c3ccccc3)CC2)cc1 | – |
| 400 nM | C=CCc1ccc(C(=O)CCCN2CCC(C(O)(c3ccccc3)c3ccccc3)CC2)cc1 | IC50 [2]: 21000 nM; IC50 [3]: 21000 nM; IC50 [4]: > 100000 nM; IC50 [5]: 5500 nM |
| 600 nM | CCc1ccc(C(=O)CCCN2CCC(C(O)(c3ccccc3)c3ccccc3)CC2)cc1 | – |
| 700 nM | CCCCc1ccc(C(=O)CCCN2CCC(C(O)(c3ccccc3)c3ccccc3)CC2)cc1 | – |
| 1300 nM | O=C(CCCN1CCC(C(O)(c2ccccc2)c2ccccc2)CC1)c1ccc(CCO)cc1 | – |
| 700 nM | CC(C)(C)c1ccc(C(=O)CCCN2CCC(C(O)(c3ccccc3)c3ccccc3)CC2)cc1 [TERFENADONE] | – |
| 1900 nM | O=C(CCCN1CCC(C(O)(c2ccccc2)c2ccccc2)CC1)c1ccc(CCCO)cc1 | – |
| 2200 nM | O=C(CCCN1CCC(C(O)(c2ccccc2)c2ccccc2)CC1)c1ccc(CC(F)F)cc1 | – |
| 4200 nM | O=C(CCCN1CCC(C(O)(c2ccccc2)c2ccccc2)CC1)c1ccc(Br)cc1 | – |
| 700 nM | Cc1ccc(C(=O)CCCN2CCC(C(O)(c3ccccc3)c3ccccc3)CC2)cc1 | – |
| 2500 nM | CC(=O)OCCCc1ccc(C(=O)CCCN2CCC(C(O)(c3ccccc3)c3ccccc3)CC2)cc1 | – |
| 400 nM | CCCc1ccc(C(=O)CCCN2CCC(C(O)(c3ccccc3)c3ccccc3)CC2)cc1 | Ki [1]: 160 nM; IC50 [2]: 28000 nM; IC50 [3]: 26000 nM; IC50 [4]: > 100000 nM; IC50 [5]: 7900 nM |
